Experimental data published in ChEMBL document CHEMBL1145287, “Docking and 3-D QSAR studies on indolyl aryl sulfones. Binding mode exploration at the HIV-1 reverse transcriptase non-nucleoside binding site and design of highly active N-(2-hydroxyethyl)carboxamide and N-(2-hydroxyethyl)carbohydrazide derivatives” (J Med Chem, 2005).

How the values were obtained:
Settings in all cases: Homo sapiens
[1] = system: MT4; assay: (§1) Concentration required for 50% protection of infected MT-4 cells from wtIIIB-HIV-1-induced cytopathogenicity was determined by the MTT method; assay type: functional, cell-based
How it was run: (§2)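 MT-4 cells (1 × 10⁴/well, RPMI 1640 with 10% FCS, 37 °C, 5% CO₂) were infected with HIV-1 IIIB (H9/IIIB supernatant) at an inoculum causing complete cytopathicity by day 4, across graded compound concentrations. Viability was read by MTT, with cytotoxicity run in parallel on mock-infected cells. Concentration giving 50% protection reported as the mean of three experiments.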

[2] = system: MT4; assay: Protection of infected MT-4 cells from wtIIIB-HIV-1-induced cytopathogenicity; assay type: functional, cell-based; how it was run: as §2
[3] = system: C8166; assay: Compound concentration required to reduce the amount of p24 by 90% in C8166 cells infected with an efavirenz-resistant strain EFVR carrying mutations K103R, V179D, and P225H; assay type: functional
How it was run: (§3)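 C8166 cells (1 × 10⁴/well) with serial compound dilutions (200 mM DMSO stock diluted in medium), infected with K103R/V179D/P225H virus selected from IIIB by passage in C8166 cells with efavirenz up to 2 μM (stock 3.0 × 10⁵ CCID₅₀/mL); 37 °C incubation; p24 measured by immunoenzymatic kit; value = concentration giving 90% p24 reduction.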

[4] = system: C8166; assay: Concentration required to reduce the amount of p24 by 90% in C8166 cells infected with an efavirenz-resistant strain EFVR; assay type: functional; how it was run: as §3
[5] = system: C8166; assay: Compound concentration required to reduce the amount of p24 by 90% in wtIIIBinfected C8166 cells; assay type: functional
How it was run: (§4)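 Acute infection of C8166 cells (1 × 10⁴/well, RPMI 1640 with 10% FCS, 37 °C, 5% CO₂) by HIV-1 IIIB from persistently infected H9/IIIB supernatant, with a virus inoculum sized to cause complete cytopathicity at day 4, in the presence of serially diluted compound (DMSO stock diluted in medium). p24 antigen was measured by immunoenzymatic kit. Concentration giving 90% reduction of p24 reported.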

[6] = system: MT4; assay: Compound concentration required to achieve 50% protection of infected MT-4 cells from Y181C strain was determined by the MTT method; assay type: functional, cell-based
How it was run: (§5)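 MT-4 cells (1 × 10⁴/well, RPMI 1640 + 10% FCS) exposed to serial compound dilutions (200 mM DMSO stock diluted in medium), infected with enough virus to give full cytopathicity by day 4; wt IIIB from H9/IIIB supernatant, Y181C and K103N–Y181C from NNRTI-selected passages.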

[7] = system: MT4; assay: Compound concentration required to achieve 50% protection of infected MT-4 cells from K103N-Y181C strain was determined by the MTT method; assay type: functional, cell-based; how it was run: as §5
[8] = system: MT4; assay: Concentration required to achieve 50% protection of infected MT-4 cells from K103N-Y181C; assay type: functional, cell-based; how it was run: as §5
[9] = system: MT4; assay: Concentration required to achieve 50% protection of infected MT-4 cells from Y181C-HIV-1 strain; assay type: functional, cell-based; how it was run: as §5
[10] = system: MT4; assay: as §1; assay type: functional, cell-based; how it was run: as §5; remark: listed apart in the source
[11] = system: C8166; assay: Concentration required to reduce the amount of p24 by 90% in wtIIIB-HIV-1-infected C8166 cells; assay type: functional; how it was run: as §4

Compound | EC50 [2] [nM] | other results
O=[N+]([O-])c1ccc(Cl)c(S(=O)(=O)n2ccc3ccccc32)c1 | – | EC50 [1]: 6030 nM
O=Cc1cc2cc(Cl)ccc2n1S(=O)(=O)c1ccccc1 | > 75000 | –
CCOC(=O)C(=O)c1cc2ccccc2n1S(=O)(=O)c1cc(Cl)ccc1N | 1800 | –
NNC(=O)C(=O)c1cc2ccccc2n1S(=O)(=O)c1ccccc1 | > 200000 | –
NC(=O)c1c(C=O)n(S(=O)(=O)c2ccccc2)c2ccc(Cl)cc12 | ≥ 200000 | –
CCOC(=O)C(=O)c1cc2cc(Cl)ccc2n1S(=O)(=O)c1ccc(C)cc1 | > 200000 | –
CCOC(=O)C(=O)c1cc2ccccc2n1S(=O)(=O)c1ccc(Cl)cc1 | > 100000 | –
CCOC(=O)c1c(C=O)n(S(=O)(=O)c2ccccc2)c2ccccc12 | > 32000 | –
Cc1cc(C)cc(S(=O)(=O)c2c(C(=O)NNCCO)[nH]c3ccc(Cl)cc23)c1 | 1 | EC90 [3]: 200 nM; EC90 [4]: 200 nM; EC90 [5]: 6 nM; EC50 [6]: 30 nM; EC50 [7]: 10000 nM; EC50 [1]: 1 nM; EC50 [8]: 10000 nM; EC50 [9]: 30 nM; EC50 [10]: 1 nM; EC90 [11]: 6 nM
CCOC(=O)c1c(C=O)n(S(=O)(=O)c2ccccc2)c2ccc(Cl)cc12 | > 42000 | –
CCOC(=O)C(=O)c1cc2cc(Cl)ccc2n1S(=O)(=O)c1cc(Cl)ccc1N | 8300 | –
CC(C)OC(=O)c1c(C=O)n(S(=O)(=O)c2ccccc2)c2ccccc12 | > 54000 | –
Cc1ccc(Sc2c(C(=O)NNCCO)[nH]c3ccc(Cl)cc23)c(C)c1 | – | EC50 [1]: 2290 nM
NC(=O)C(=O)c1cc2ccccc2n1S(=O)(=O)c1ccccc1 | 15000 | –
O=C(NCCO)c1[nH]c2ccc(Cl)cc2c1Sc1ccccc1 | – | EC50 [1]: 129 nM
Cc1cccc(S(=O)(=O)c2c(C(=O)NNCCO)[nH]c3ccc(Cl)cc23)c1 | – | EC50 [1]: 10 nM
NC(=O)c1[nH]c2ccc(Cl)cc2c1S(=O)(=O)c1ccc(Cl)cc1 | 11 | –
NC(=O)c1[nH]c2ccc(Cl)cc2c1Sc1ccccc1 | 20 | –
Cc1cc(C)cc(S(=O)(=O)c2c(C(N)=O)[nH]c3ccc(C(C)O)cc23)c1 (stereo not drawn) | 25 | –
NNC(=O)c1[nH]c2ccc(Cl)cc2c1S(=O)(=O)c1cc(Cl)ccc1N | 300 | –
NC(=O)c1[nH]c2ccccc2c1S(=O)(=O)c1cc(Cl)ccc1N | 300 | –

Compound | EC50 [2] [nM] | other results
CCOC(=O)c1[nH]c2ccccc2c1S(=O)(=O)c1cc(Cl)ccc1N | 2500 | –
NC(=O)c1[nH]c2ccc(Cl)cc2c1Sc1cc(Cl)ccc1N | 1600 | –
NC(=O)c1[nH]c2ccc(Cl)cc2c1S(=O)(=O)c1cc(Cl)ccc1N | 40 | –
Cc1cc(C)cc(Sc2c(C(N)=O)[nH]c3ccc(Cl)cc23)c1 | 6 | –
CCOC(=O)c1[nH]c2ccccc2c1S(=O)(=O)c1ccccc1 | 3700 | –
NC(=O)c1[nH]c2ccccc2c1Sc1ccccc1 | 1400 | –
CCOC(=O)c1[nH]c2ccccc2c1Sc1ccccc1 | 1400 | –
NNC(=O)c1[nH]c2ccc(Cl)cc2c1Sc1cc(Cl)ccc1N | > 13000 | –
CCOC(=O)c1[nH]c2ccccc2c1Sc1cc(Cl)ccc1N | ≥ 200000 | –
NC(=O)c1[nH]c2ccc(Cl)cc2c1Sc1ccc(Cl)cc1 | 3100 | –
CC(C)c1ccc(S(=O)(=O)c2c(C(N)=O)[nH]c3ccc(Cl)cc23)cc1 | 80 | –
Cc1ccc(S(=O)(=O)c2c(C(N)=O)[nH]c3ccc(Cl)cc23)c(C)c1 | 4 | –
Nc1cc(Cl)ccc1S(=O)(=O)n1ccc2ccccc21 | – | EC50 [1]: 74100 nM
O=[N+]([O-])c1ccc(Cl)cc1S(=O)(=O)n1ccc2ccccc21 | – | EC50 [1]: 3980 nM
O=[N+]([O-])c1cc(Cl)ccc1S(=O)(=O)n1ccc2ccccc21 | – | EC50 [1]: 15800 nM
CCOC(=O)C(=O)c1cc2cc(Cl)ccc2n1S(=O)(=O)c1ccccc1 | > 200000 | –
NC(=O)C(=O)c1cc2cc(Cl)ccc2n1S(=O)(=O)c1ccccc1 | 66600 | –
CCOC(=O)C(=O)c1cc2ccccc2n1S(=O)(=O)c1ccccc1[N+](=O)[O-] | 1800 | –
O=Cc1cc2ccccc2n1S(=O)(=O)c1ccccc1 | > 150000 | –
Cc1cc(C)cc(S(=O)(=O)c2c(C(=O)NCCO)[nH]c3ccc(Cl)cc23)c1 | 1 | EC90 [3]: 100 nM; EC90 [4]: 100 nM; EC90 [5]: 5 nM; EC50 [6]: 10 nM; EC50 [7]: 500 nM; EC50 [1]: 1 nM; EC50 [8]: 500 nM; EC50 [9]: 10 nM; EC50 [10]: 1 nM; EC90 [11]: 5 nM
Cc1ccc(S(=O)(=O)c2c(C(=O)NCCO)[nH]c3ccc(Cl)cc23)c(C)c1 | – | EC50 [1]: 10 nM

Compound | EC50 [2] [nM] | other results
CCOC(=O)C(=O)c1cc2ccccc2n1S(=O)(=O)c1cc(Cl)ccc1[N+](=O)[O-] | > 100000 | –
CCOC(=O)c1[nH]c2ccccc2c1Sc1ccccc1N | > 200000 | –
CCOC(=O)C(=O)c1cc2cc(Cl)ccc2n1S(=O)(=O)c1ccc(Cl)cc1 | > 200000 | –
NC(=O)c1c(C=O)n(S(=O)(=O)c2ccccc2)c2ccccc12 | > 32000 | –
CCOC(=O)C(=O)c1cc2cc(Cl)ccc2n1S(=O)(=O)c1cc(Cl)ccc1[N+](=O)[O-] | > 31000 | –
CC(C)OC(=O)c1c(C=O)n(S(=O)(=O)c2ccccc2)c2ccc(Cl)cc12 | > 200000 | –
Cc1ccc(S(=O)(=O)c2c(C(=O)NN)[nH]c3ccc(Cl)cc23)cc1 | 50 | –
NC(=O)c1[nH]c2ccccc2c1S(=O)(=O)c1ccccc1 | 180 | –
NNC(=O)c1[nH]c2ccc(Cl)cc2c1Sc1ccc(F)cc1 | 5000 | –
NNC(=O)c1[nH]c2ccc(Cl)cc2c1S(=O)(=O)c1ccc(Cl)cc1 | 190 | –
NNC(=O)c1[nH]c2ccccc2c1S(=O)(=O)c1ccccc1 | 530 | –
NNC(=O)c1[nH]c2ccc(Cl)cc2c1Sc1ccc(Cl)cc1 | 10000 | –
NC(=O)c1[nH]c2ccc(Cl)cc2c1S(=O)(=O)c1c(Cl)cccc1Cl | 100 | –
NC(=O)c1[nH]c2ccccc2c1Sc1cc(Cl)ccc1N | 9000 | –
Cc1cc(C)cc(S(=O)(=O)c2c(C(=O)NN)[nH]c3ccc(Cl)cc23)c1 | 130 | –
NC(=O)c1[nH]c2ccc(Cl)cc2c1S(=O)(=O)c1ccc(F)cc1 | 14 | –
NNC(=O)c1[nH]c2ccc(Cl)cc2c1S(=O)(=O)c1ccccc1 | 10 | –
Cc1ccc(Sc2c(C(=O)NN)[nH]c3ccc(Cl)cc23)cc1 | 1500 | –
CC(C)(C)c1ccc(Sc2c(C(N)=O)[nH]c3ccc(Cl)cc23)cc1 | 8000 | –
Cc1cccc(S(=O)(=O)c2c(C(N)=O)[nH]c3ccc(Cl)cc23)c1 | 1 | –
NNC(=O)c1[nH]c2ccc(Cl)cc2c1Sc1ccccc1 | 550 | –

Compound | EC50 [2] [nM] | other results
Cc1cc(C)cc(S(=O)(=O)c2c(C(N)=O)[nH]c3ccc(Br)cc23)c1 | 2 | –
CCOC(=O)c1[nH]c2ccc(Cl)cc2c1S(=O)(=O)c1ccccc1N | > 200000 | –
Cc1ccccc1Sc1c(C(N)=O)[nH]c2ccc(Cl)cc12 | 300 | –
NC(=O)c1[nH]c2ccc(Cl)cc2c1Sc1ccc(F)cc1 | 1400 | –
CC(C)c1ccc(Sc2c(C(N)=O)[nH]c3ccc(Cl)cc23)cc1 | 1900 | –
Cc1ccccc1S(=O)(=O)c1c(C(N)=O)[nH]c2ccc(Cl)cc12 | 1 | –
CCOC(=O)c1[nH]c2ccc(Cl)cc2c1S(=O)(=O)c1cc(Cl)ccc1N | 1900 | –
CC(=O)c1ccc2[nH]c(C(N)=O)c(S(=O)(=O)c3cc(C)cc(C)c3)c2c1 | 15 | –
NNC(=O)c1[nH]c2ccc(Cl)cc2c1S(=O)(=O)c1ccc(F)cc1 | 320 | –
CCOC(=O)c1[nH]c2ccc(Cl)cc2c1Sc1ccccc1N | 2300 | –
Cc1ccc(S(=O)(=O)c2c(C(N)=O)[nH]c3ccc(Cl)cc23)cc1 | 3 | –
Cc1ccc(Sc2c(C(N)=O)[nH]c3ccc(Cl)cc23)cc1 | > 450 | –
CCOC(=O)c1[nH]c2ccc(Cl)cc2c1Sc1cc(Cl)ccc1N | 2500 | –
CC(C)(C)c1ccc(S(=O)(=O)c2c(C(N)=O)[nH]c3ccc(Cl)cc23)cc1 | 130 | –
NC(=O)c1[nH]c2ccc(Cl)cc2c1Sc1c(Cl)cccc1Cl | 1200 | –
Cc1cc(C)cc(S(=O)(=O)c2c(C(N)=O)[nH]c3ccc(Cl)cc23)c1 | 4 | –
O=C1Nc2ccc(Cl)cc2[C@@](C#CC2CC2)(C(F)(F)F)O1 [EFAVIRENZ] | – | EC90 [3]: 1800 nM; EC90 [4]: 1800 nM; EC90 [5]: 8 nM; EC50 [7]: 150 nM; EC50 [8]: 150 nM; EC90 [11]: 8 nM
NC(=O)c1[nH]c2ccc(Cl)cc2c1S(=O)(=O)c1ccccc1 [L-737126] | 1 | EC90 [4]: 900 nM; EC50 [8]: 8000 nM; EC50 [9]: 20 nM; EC90 [11]: 0.7 nM
Cc1ccnc2c1NC(=O)c1cccnc1N2C1CC1 [NEVIRAPINE] | – | EC90 [3]: > 30000 nM; EC90 [4]: > 30000 nM; EC90 [5]: 120 nM; EC50 [6]: > 30000 nM; EC50 [7]: > 30000 nM; EC50 [8]: > 30000 nM; EC50 [9]: > 30000 nM; EC90 [11]: 120 nM
